Here are results for 6 molecules from PubChem BioAssay AID651942 (The Scripps Research Institute Molecular Screening Center, 2012).

The source made the active and inactive calls.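 The calls were made as follows: active = inhibitor of the AddAB recombination enzyme whose half-maximal inhibitory concentration is at or below 10 µM; inactive = half-maximal inhibitory concentration above 10 µM.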

This experiment has as its system E. coli V3065 expressing H. pylori AddAB, T4 phage, OD growth. The experiment in a line: dose-dependent OD loss of phage-infected AddAB+ E. coli – absorbance, E. coli V3065, powder samples, round 2, AddAB inhibitor project, late-stage follow-up (AID 651942). An outline of the steps:
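Test system: E. coli V3065 carrying H. pylori addAB+; Medium: Cation Mueller Hinton broth; Reagent: mutant T4 phage, MOI 0.02; Doses: 10-point threefold series from 118.6 µM; Incubation: 60 min preincubation, 18 h post-infection, 37 °C; Measured by: optical density at 600 nm as bacterial growth measure; Control set: ciprofloxacin reference; Replicates: triplicate.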
As for `CCn1cc(C(=O)O)c(=O)c2cnc(N3CCN(C(=S)NC(=O)c4cccc(C)c4)CC3)nc21`, the IC50 is 19 µM (inactive).
As for `CCn1cc(C(=O)O)c(=O)c2cnc(N3CCN(C(=S)NCc4ccccc4)CC3)nc21`, the IC50 is 29.4 µM (inactive).
The value for `CCn1cc(C(=O)O)c(=O)c2cnc(N3CCN(C(=S)Nc4ccccc4OC)CC3)nc21` was 30.6 µM (inactive); that for `CCn1cc(C(=O)O)c(=O)c2cnc(N3CCN(C(=S)Nc4cccc(C(F)(F)F)c4)CC3)nc21` was 1.03 µM; that for `CCn1cc(C(=O)O)c(=O)c2cnc(N3CCN(C(=S)Nc4ccccc4F)CC3)nc21` was 7.65 µM.
Then `CCn1cc(C(=O)O)c(=O)c2cnc(N3CCN(C(=S)Nc4ccc(Cl)cc4)CC3)nc21`, with 6.5 µM.

A word on the IC50: it is the concentration needed to halve the response being measured.
